Values after ≈ are worked out from the molar mass of the structure shown. Active and inactive are the calls of the source. The rule behind the calls is not given here.
Legend:
Pseudomonas aeruginosa [1] = test: Antibacterial activity against Pseudomonas aeruginosa NCIM 2035 after 24 hrs by twofold serial dilution method; type: functional; settings: NCIM 2035, 24 h
Procedure, shortened: (§1)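 Two-fold serial dilution in nutrient broth; compounds from 1 mg mL^-1 DMSO stocks, 0.2 mL into 1.8 mL seeded broth, then six serial dilutions. Inoculum from 24-h nutrient agar cultures grown at 37 ± 1 °C, final 10⁵ cfu mL^-1, pH 7.4 ± 0.2. Incubated at 37 ± 1 °C. MIC read visually after 24 h. Seeded-broth and solvent controls included.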

Aspergillus niger = test: Antifungal activity against Aspergillus niger NCIM 590 after 72 to 96 hrs by twofold serial dilution method; type: functional
Procedure, shortened: (§2)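 Two-fold serial dilution in Sabouraud dextrose broth; compounds from 1 mg mL^-1 DMSO stocks, 0.2 mL into 1.8 mL seeded broth, then six serial dilutions. Spores from 24-h to 7-day Sabouraud agar slants, final 1.1–1.5 × 10² cfu mL^-1, pH 7.4 ± 0.2. Incubated at 28 ± 1 °C. MIC read visually after 72–96 h. Seeded-broth and solvent controls included.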

Escherichia coli [2] = test: Antibacterial activity against Escherichia coli NCIM 2345 after 24 hrs by twofold serial dilution method; type: functional; settings: NCIM 2345, 24 h; procedure, shortened: as §1
Candida albicans [3] = test: Antifungal activity against Candida albicans-51 NCIM C27 after 72 to 96 hrs by twofold serial dilution method; type: functional; procedure, shortened: as §2
[4] = system: Mycobacterium tuberculosis; test: Antitubercular activity against Mycobacterium tuberculosis H37Rv ATCC 27294 assessed as reduction of relative light unit at 1 ug/ml after 72 hrs by luciferase reporter phage assay relative to control; type: functional, H37Rv ATTC 27294; parameters: scale not given: the % may be the effect or the level left
Procedure, shortened: (§3)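 Luciferase reporter phage assay. Luminescence (RLU) integrated for 10 s on a luminometer, in duplicate per sample and averaged. Percent RLU reduction calculated against untreated control. Run repeated if the control mean RLU was below 1000.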

Bacillus subtilis [5] = test: Antibacterial activity against Bacillus subtilis NCIM 2439 after 24 hrs by twofold serial dilution method; type: functional; settings: NCIM 2439, 24 h; procedure, shortened: as §1
Candida albicans [6] = test: Antifungal activity against Candida albicans-6 NCIM C27 after 72 to 96 hrs by twofold serial dilution method; type: functional; procedure, shortened: as §2
Klebsiella pneumoniae [7] = test: Antibacterial activity against Klebsiella pneumoniae after 24 hrs by twofold serial dilution method; type: functional; procedure, shortened: as §1
[8] = system: Mycobacterium tuberculosis; test: Antitubercular activity against Mycobacterium tuberculosis H37Rv ATCC 27294 assessed as reduction of relative light unit at 2 ug/ml after 72 hrs by luciferase reporter phage assay relative to control; type: functional, H37Rv ATTC 27294; parameters: scale not given: the % may be the effect or the level left; procedure, shortened: as §3
Staphylococcus aureus = test: Antibacterial activity against Staphylococcus aureus NCIM 2492 after 24 hrs by twofold serial dilution method; type: functional; settings: NCIM 2492, 24 h; procedure, shortened: as §1
Aspergillus flavus [9] = test: Antifungal activity against Aspergillus flavus NCIM 539 after 72 to 96 hrs by twofold serial dilution method; type: functional; procedure, shortened: as §2
Candida albicans [10] = test: Antifungal activity against Candida albicans NCIM C27 after 72 to 96 hrs by twofold serial dilution method; type: functional; procedure, shortened: as §2
Klebsiella pneumoniae [11] = test: Antibacterial activity against Klebsiella pneumoniae at 200 ug/ml after 24 hrs by twofold serial dilution method; type: functional, organism-based
Escherichia coli [12] = test: Antibacterial activity against Escherichia coli NCIM 2345 at 200 ug/ml after 24 hrs by twofold serial dilution method; type: functional, organism-based
Aspergillus flavus [13] = test: Antifungal activity against Aspergillus flavus NCIM 539 at 200 ug/ml after 72 to 96 hrs by twofold serial dilution method; type: functional, organism-based
Candida albicans [14] = test: Antifungal activity against Candida albicans NCIM C27 at 200 ug/ml after 72 to 96 hrs by twofold serial dilution method; type: functional, organism-based
Candida albicans [15] = test: Antifungal activity against Candida albicans-6 NCIM C27 at 200 ug/ml after 72 to 96 hrs by twofold serial dilution method; type: functional, organism-based
Bacillus subtilis [16] = test: Antibacterial activity against Bacillus subtilis NCIM 2439 at 200 ug/ml after 24 hrs by twofold serial dilution method; type: functional, organism-based
Pseudomonas aeruginosa [17] = test: Antibacterial activity against Pseudomonas aeruginosa NCIM 2035 at 200 ug/ml after 24 hrs by twofold serial dilution method; type: functional, organism-based

SMILES | MIC (Pseudomonas aeruginosa [1]) | MIC (Aspergillus niger) | MIC (Escherichia coli [2]) | MIC (Candida albicans [3]) | Activity [4] | MIC (Bacillus subtilis [5]) | MIC (Candida albicans [6]) | MIC (Klebsiella pneumoniae [7]) | Activity [8] | MIC (Staphylococcus aureus) | MIC (Aspergillus flavus [9]) | MIC (Candida albicans [10]) | Activity (Klebsiella pneumoniae [11]) | Activity (Escherichia coli [12]) | Activity (Aspergillus flavus [13]) | Activity (Candida albicans [14]) | Activity (Candida albicans [15]) | Activity (Bacillus subtilis [16]) | Activity (Pseudomonas aeruginosa [17])
O=C(N/N=C1\C2CCCC1[C@H](c1cccc(Cl)c1)N[C@@H]2c1cccc(Cl)c1)c1ccncc1 | 100 µg/mL (≈ 209 µM) | 100 µg/mL (≈ 209 µM) | 50 µg/mL (≈ 104 µM) | 200 µg/mL (≈ 417 µM) | 75.42% | 100 µg/mL (≈ 209 µM) | 50 µg/mL (≈ 104 µM) | 50 µg/mL (≈ 104 µM) | 85.34% | 100 µg/mL (≈ 209 µM) | 200 µg/mL (≈ 417 µM) | 200 µg/mL (≈ 417 µM) | – | – | – | – | – | – | –
COc1cccc([C@H]2N[C@@H](c3cccc(OC)c3)C3CCCC2/C3=N\NC(=O)c2ccncc2)c1 | 200 µg/mL (≈ 425 µM) | 100 µg/mL (≈ 213 µM) | 200 µg/mL (≈ 425 µM) | 200 µg/mL (≈ 425 µM) | 77.18% | 50 µg/mL (≈ 106 µM) | 200 µg/mL (≈ 425 µM) | 100 µg/mL (≈ 213 µM) | 87.06% | 200 µg/mL (≈ 425 µM) | 100 µg/mL (≈ 213 µM) | 100 µg/mL (≈ 213 µM) | – | – | – | – | – | – | –
Cc1ccc([C@H]2N[C@@H](c3ccc(C)cc3)C3CCCC2/C3=N\NC(=O)c2ccncc2)cc1 | 100 µg/mL (≈ 228 µM) | 100 µg/mL (≈ 228 µM) | – | 100 µg/mL (≈ 228 µM) | 72.03% | 200 µg/mL (≈ 456 µM) | 200 µg/mL (≈ 456 µM) | – | 82.04% | 200 µg/mL (≈ 456 µM) | – | 100 µg/mL (≈ 228 µM) | inactive | inactive | inactive | – | – | – | –
CC1(C)S[C@@H]2[C@H](NC(=O)Cc3ccccc3)C(=O)N2[C@H]1C(=O)O [PENICILLIN G] | 50 µg/mL (≈ 150 µM) | – | 50 µg/mL (≈ 150 µM) | – | – | 25 µg/mL (≈ 74.8 µM) | – | 12.5 µg/mL (≈ 37.4 µM) | – | 12.5 µg/mL (≈ 37.4 µM) | – | – | – | – | – | – | – | – | –
O=C(N/N=C1\C2CCCC1[C@H](c1ccc(F)cc1)N[C@@H]2c1ccc(F)cc1)c1ccncc1 | 100 µg/mL (≈ 224 µM) | 100 µg/mL (≈ 224 µM) | 100 µg/mL (≈ 224 µM) | 50 µg/mL (≈ 112 µM) | 76.63% | 50 µg/mL (≈ 112 µM) | 50 µg/mL (≈ 112 µM) | – | 86.12% | 50 µg/mL (≈ 112 µM) | 100 µg/mL (≈ 224 µM) | 50 µg/mL (≈ 112 µM) | inactive | – | – | – | – | – | –
NNC(=O)c1ccncc1 [ISONIAZID] | – | – | – | – | 98.42% | – | – | – | 98.42% | – | – | – | – | – | – | – | – | – | –
C[C@@H]1[C@H](O)[C@@H](C)/C=C/C=C/C=C/C=C/C=C/C=C/C=C/[C@H](O[C@@H]2O[C@H](C)[C@@H](O)[C@H](N)[C@@H]2O)C[C@@H]2O[C@](O)(C[C@@H](O)C[C@@H](O)[C@H](O)CC[C@@H](O)C[C@@H](O)CC(=O)O[C@H]1C)C[C@H](O)[C@H]2C(=O)O [AMPHOTERICIN B] | – | 50 µg/mL (≈ 54.1 µM) | – | 25 µg/mL (≈ 27.1 µM) | – | – | 25 µg/mL (≈ 27.1 µM) | – | – | – | 50 µg/mL (≈ 54.1 µM) | 25 µg/mL (≈ 27.1 µM) | – | – | – | – | – | – | –
CN[C@@H]1[C@H](O[C@H]2[C@H](O[C@H]3[C@H](O)[C@@H](O)[C@H](N=C(N)N)[C@@H](O)[C@@H]3N=C(N)N)O[C@@H](C)[C@]2(O)C=O)O[C@@H](CO)[C@H](O)[C@H]1O [STREPTOMYCIN] | 25 µg/mL (≈ 43 µM) | – | 12.5 µg/mL (≈ 21.5 µM) | – | – | 12.5 µg/mL (≈ 21.5 µM) | – | 50 µg/mL (≈ 86 µM) | – | 50 µg/mL (≈ 86 µM) | – | – | – | – | – | – | – | – | –
O=C(N/N=C1\C2CCCC1[C@H](c1ccccc1)N[C@@H]2c1ccccc1)c1ccncc1 | 200 µg/mL (≈ 487 µM) | 200 µg/mL (≈ 487 µM) | – | 100 µg/mL (≈ 244 µM) | 77.76% | – | – | – | 87.9% | 100 µg/mL (≈ 244 µM) | – | – | inactive | inactive | inactive | inactive | inactive | inactive | –
COc1ccc([C@H]2N[C@@H](c3ccc(OC)cc3)C3CCCC2/C3=N\NC(=O)c2ccncc2)cc1 | – | 200 µg/mL (≈ 425 µM) | 100 µg/mL (≈ 213 µM) | 100 µg/mL (≈ 213 µM) | 73.07% | 200 µg/mL (≈ 425 µM) | 100 µg/mL (≈ 213 µM) | 200 µg/mL (≈ 425 µM) | 83.02% | 100 µg/mL (≈ 213 µM) | 200 µg/mL (≈ 425 µM) | 200 µg/mL (≈ 425 µM) | – | – | – | – | – | – | –
O=C(N/N=C1\C2CCCC1[C@H](c1ccc(Cl)cc1)N[C@@H]2c1ccc(Cl)cc1)c1ccncc1 | 100 µg/mL (≈ 209 µM) | 100 µg/mL (≈ 209 µM) | 50 µg/mL (≈ 104 µM) | 50 µg/mL (≈ 104 µM) | 75.61% | 100 µg/mL (≈ 209 µM) | 100 µg/mL (≈ 209 µM) | 100 µg/mL (≈ 209 µM) | 85.22% | 50 µg/mL (≈ 104 µM) | 200 µg/mL (≈ 417 µM) | 100 µg/mL (≈ 209 µM) | – | – | – | – | – | – | inactive
